Source: ChEMBL document CHEMBL1212891, “Effect of [6]-shogaol on cytosolic Ca2+ levels and proliferation in human oral cancer cells (OC2)” (J Nat Prod, 2010)
The source made the active and inactive calls. The calls are words filed in the database; no cut-off is given here.

Legend:
OC2 [1] = assay: Activation of phospholipase A2/C in human OC2 cells assessed as increase in intracellular calcium level at 1 uM; type: cell-based
Summary of the method: (§1)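 OC2 cells trypsinized (10^6/mL), recovered 1 h in culture medium, loaded with 2 µM fura-2/AM for 30 min at 25 °C, washed and resuspended in Ca2+-containing buffer pH 7.4 (NaCl 140, KCl 5, MgCl2 1, CaCl2 2, HEPES 5, glucose 5 mM). 0.5 million cells/mL stirred at 25 °C. Ratio of 340/380 nm excitation read at 510 nm emission every 1 s. Calibrated with Triton X-100 and EGTA, Kd 155 nM.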

OC2 [2] = assay: Activation of phospholipase A2/C in human OC2 cells assessed as increase in intracellular calcium level at 100 uM in presence of PKA inhibitor H89; type: cell-based; summary of the method: as §1
OC2 [3] = assay: Activation of phospholipase A2/C in human OC2 cells assessed as increase in intracellular calcium level at 100 uM pretreated with phospholipase C inhibitor […] and ATP; type: cell-based
OC2 [4] = assay: Activation of phospholipase A2/C in human OC2 cells assessed as increase in intracellular calcium level at 100 uM; type: cell-based; summary of the method: as §1
OC2 [5] = assay: Activation of phospholipase A2/C in human OC2 cells assessed as increase in intracellular calcium level in presence of phospholipase-A2 inhibitor aristolochc acid; type: cell-based; summary of the method: as §1
OC2 [6] = assay: Activation of calcium channel in human OC2 cells assessed as increase in intracellular calcium […] in presence of La3+; type: cell-based; summary of the method: as §1
OC2 [7] = assay: Activation of phospholipase A2/C in human OC2 cells assessed as increase in intracellular calcium level at 100 uM in presence of protein kinase C activator PMA
OC2 [8] = assay: Activation of phospholipase A2/C in human OC2 cells assessed as increase in intracellular calcium level at 0.1 uM; type: cell-based; summary of the method: as §1
OC2 [9] = assay: Activation of phospholipase A2/C in human OC2 cells assessed as decrease in intracellular calcium release at 100 uM in presence of Calcium entry blocker La3+; type: cell-based; summary of the method: as §1
OC2 [10] = assay: (§2) Cytotoxicity in human OC2 cells assessed as decrease in cell viability after 24 hrs by crystal violate assay; type: functional, cell-based
Summary of the method: (§3)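 OC2 cells in RPMI with 10% heat-inactivated FCS at 37 °C, 5% CO2. Plated at 1 × 10^4 per well and grown overnight. At about 70% confluence, medium replaced with compound at 0-100 µM from a DMSO stock (final DMSO <0.5%, DMSO as control) for 24 h. Cell number by crystal violet elution, expressed as percent of control. n=5.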

[11] = as §2; type: functional, cell-based; conditions: OC2, 24 h; summary of the method: as §3
OC2 [12] = assay: Activation of phospholipase A2/C in human OC2 cells assessed as increase in intracellular calcium level at 100 uM in presence of PKC inhibitor GF109203X; type: cell-based; summary of the method: as §1
OC2 [13] = assay: Activation of phospholipase A2/C in human OC2 cells assessed as increase in intracellular calcium level at 100 uM in presence of thapsigargin; type: cell-based

COC(=O)C1=C(C)NC(C)=C(C(=O)OCCN(C)Cc2ccccc2)C1c1cccc([N+](=O)[O-])c1 (configuration not stated)
Activity (OC2 [1]): inactive

COC(=O)C1=C(C)NC(C)=C(C(=O)OC)C1c1ccccc1[N+](=O)[O-]
Activity (OC2 [1]): inactive

CCCCC/C=C/C(=O)CCc1ccc(O)c(OC)c1 [SHOGAOL]
Activity (OC2 [2]): Active | Activity (OC2 [3]): inactive | Activity (OC2 [4]): 68% | Activity (OC2 [5]): inactive | Activity (OC2 [6]): inactive | Activity (OC2 [7]): Active | Activity (OC2 [8]): inactive | Activity (OC2 [9]): inactive | Activity (OC2 [10]): Dose-dependent effect | IC50 [11]: 15.6 µM | Activity (OC2 [12]): Active | Activity (OC2 [13]): inactive

COc1ccc([C@@H]2Sc3ccccc3N(CCN(C)C)C(=O)[C@@H]2OC(C)=O)cc1
Activity (OC2 [1]): inactive

CCCCC[C@H](O)CC(=O)CCc1ccc(O)c(OC)c1 [GINGEROL]
IC50 [11]: 74.2 µM

COc1ccc(CCN(C)CCCC(C#N)(c2ccc(OC)c(OC)c2)C(C)C)cc1OC (configuration not stated)
Activity (OC2 [1]): inactive
